Rows were chosen to be rich in hits. Some 2.5% of all compounds tested hit in one or more screens of this group.
E-sel inducer = E-selectin induction on HUVECs; HUVEC E-selectin immunofluorescence imaging; normalized: neutral wells 0, TNF-alpha wells 100; activation, % at 7.58 µM; hit rate 0.37% among 260,000; AID 686992;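 active = mean E-selectin-positive cell signal at least 10% of the positive control, reached in at least 60% of replicates, without over 20% cell loss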
Target sequence (P16581 whole entry, looked up): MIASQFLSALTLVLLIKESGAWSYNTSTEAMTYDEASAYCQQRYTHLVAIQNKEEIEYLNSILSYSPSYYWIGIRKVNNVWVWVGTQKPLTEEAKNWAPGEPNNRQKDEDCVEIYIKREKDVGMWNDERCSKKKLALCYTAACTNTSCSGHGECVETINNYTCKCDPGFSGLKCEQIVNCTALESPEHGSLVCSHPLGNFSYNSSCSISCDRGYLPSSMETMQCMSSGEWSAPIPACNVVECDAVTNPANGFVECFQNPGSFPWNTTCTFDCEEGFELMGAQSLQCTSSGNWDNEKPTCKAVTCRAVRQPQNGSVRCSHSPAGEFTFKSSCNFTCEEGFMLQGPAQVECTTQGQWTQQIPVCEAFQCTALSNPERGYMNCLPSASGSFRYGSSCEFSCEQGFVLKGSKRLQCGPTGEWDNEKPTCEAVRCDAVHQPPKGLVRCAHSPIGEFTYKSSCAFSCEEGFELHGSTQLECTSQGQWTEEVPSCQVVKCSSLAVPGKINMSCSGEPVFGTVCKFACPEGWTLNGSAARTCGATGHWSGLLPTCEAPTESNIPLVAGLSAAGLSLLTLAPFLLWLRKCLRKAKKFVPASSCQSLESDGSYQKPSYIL
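material = human umbilical vein endothelial cells (HUVEC), E-selectin induction | quantity = 3,000 cells/well | medium = EGM-2 growth medium on 0.1% gelatin-coated wells | technique = immunofluorescence imaging | read-out basis = % PE-positive cells | control set = TNF-alpha positive control, DMSO neutral control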
S100A4 MyoIIA = S100A4-myosin IIA interaction inhibition; P26447; S100A4/TAMRA-MyoIIA peptide fluorescence polarization; inhibition, % at 10.7 µM; hit rate 0.14% among 360,000; AID 652163;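 active = mean inhibition of at least 70% across replicates, with every replicate also reaching that level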
Target sequence (P26447 whole entry, looked up): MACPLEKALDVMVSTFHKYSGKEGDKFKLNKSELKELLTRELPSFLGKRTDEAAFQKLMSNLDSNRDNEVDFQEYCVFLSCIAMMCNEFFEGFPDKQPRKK
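Test system: S100A4 monomer protein; Medium: HEPES pH 7.2 with CaCl2, KCl, NaCl, DTT, Triton; Probe or stimulus: TAMRA-labelled myosin IIA heavy-chain peptide probe, 5 nM; Doses: one dose per compound; Times: polarization read 5 min after assay mix addition, stable 5–60 min; Benchmarks: neutral control DMSO, positive control TFP.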
miR122 inh = inhibitors of miR-122 in Huh7 cells. Huh7 miR-122 Renilla luciferase sensor, 48 h; neutral wells = 0, positive control = 100. activation (reporter increase), % at 12.5 µM. hit rate 0.3% among 340,000;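 active = mean replicate activation score at least 90 and every replicate individually at or above 90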;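 also: higher luciferase means less miR-122 activity so hits act as miR-122 inhibitors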
SIRT5 inh = inhibitors of human sirtuin-5 desuccinylase; Q9NXA8; hit rate 1.1% among 330,000; inhibition, % at 15 µM; Purified SirT5, succinyl-peptide AMC, trypsin-coupled fluorescence; AID 652115; in the data active = inhibition above about 15%
FGF22 binding = FGF22 (human) thermal shift binding | activity (Tm shift, normalised), % at 9.99 µM | hit rate 1.5% among 340,000 | Q9HCT0 | recombinant FGF22 thermal shift, SYPRO orange fluorescence; percent of sucrose octasulfate shift, DMSO zero;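 active = mean Tm shift, scaled 0 neutral to 100 positive control, at about 1.3% or above, every replicate too, limit read from the data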
Large screens that a line does not name were inactive.

COc1ccc(NS(=O)(=O)c2cc(NC(=O)C3CC3)ccc2N2CCCCC2)cc1	none (no result: E-sel inducer)
Cc1cc(C(=O)Nc2cccc3c2O[C@@H](CN(C)Cc2ccc(Oc4ccccc4)cc2)[C@H](C)CN([C@H](C)CO)C3=O)n(C)n1	SIRT5 inh 22
Cc1ccc(S(=O)(=O)NC(=O)c2ccc(Br)o2)c(C)c1	none (no result: SIRT5 inh)
CC(=O)c1cccc(NC(=S)NCCC2=CCCCC2)c1	none (no result: E-sel inducer, S100A4 MyoIIA, SIRT5 inh, FGF22 binding)
CN(CC(=O)NC1CC(C)(C)NC(C)(C)C1)S(=O)(=O)c1cc(Cl)ccc1Cl	FGF22 binding 43
COc1ccc(NC(=O)N(C)C[C@H]2OCCCC[C@H](C)Oc3ccc(NS(=O)(=O)c4ccc(F)cc4)cc3C(=O)N([C@@H](C)CO)C[C@@H]2C)cc1	none
COc1ccc(CN2CC3(CN(C(=O)c4ccccc4)C3)c3c([nH]c4cc(OC)ccc34)[C@H]2CO)cc1	S100A4 MyoIIA 73 (no result: miR122 inh, FGF22 binding)
COc1ccccc1Oc1ccccc1[N+](=O)[O-]	none (no result: miR122 inh)
Cc1cccc(NC(=O)CCCN2C(=O)C(c3ccccc3)Oc3cccnc32)c1C (centres undefined)	E-sel inducer 57.4
OCc1ccc(-c2nn(Cc3ccccc3)c3ccccc23)o1	E-sel inducer 117
Cc1cc(/C=C2\NC(=S)N(C)C2=O)ccc1N1CCCC1	none
CCCNC(=O)Nc1ccc2c(c1)C(=O)N(C)C[C@@H](OC)[C@@H](C)CN[C@@H](C)CO2	S100A4 MyoIIA 111.0 (no result: miR122 inh)
CCCNC(=O)[C@H]1N[C@H]2c3ccc(C4=CCCCC4)c(=O)n3C[C@H]2[C@@H]1CO	SIRT5 inh 17.2
CSc1ncccc1C(=O)OCC(=O)Nc1cccc(S(=O)(=O)N2CCOCC2)c1	FGF22 binding 43 (no result: SIRT5 inh)
CC(C)CC#Cc1ccc2c(c1)O[C@H](CN(C)C(=O)c1cccc(F)c1)[C@@H](C)CN([C@H](C)CO)S2(=O)=O	SIRT5 inh 22
Cc1noc(C)c1NC(=O)N[C@@H]1CC[C@@H](CC(=O)N2CCCCC2)O[C@H]1CO	none (no result: miR122 inh)
O=S(=O)(c1ccc(F)cc1)N1CCCCN2[C@H](C1)[C@@H](c1ccc(-c3ccccc3)cc1)[C@@H]2CO	none
C[C@H]1CN([C@@H](C)CO)C(=O)c2cc(C3=CCCC3)cnc2O[C@@H]1CN(C)C(=O)C1CC1	none (no result: S100A4 MyoIIA, SIRT5 inh, FGF22 binding)
COc1ccc(NC(=O)Nc2ccc3c(c2)C(=O)N([C@@H](C)CO)C[C@H](C)[C@@H](CN(C)C(=O)CCC(F)(F)F)OCCCC[C@H](C)O3)cc1	none (no result: S100A4 MyoIIA, SIRT5 inh)
CC(C)CCNC(=O)COc1cccc2c1OC(C)(C)C2	FGF22 binding 43 (no result: E-sel inducer, miR122 inh)
COCCNC(=O)CSc1nccn1Cc1ccc2c(c1)OCO2	FGF22 binding 43 (no result: miR122 inh)
Cc1ccc2[nH]c(CN3CCC(CO)(CC4CCCCO4)CC3)c(C)c2c1 (centres undefined)	FGF22 binding 42.9 (no result: E-sel inducer)
CCCCCCCNC(=O)C1(CC2CC(c3ccccc3)=NO2)CCN(C(=O)OC(C)(C)C)CC1 (centres undefined)	SIRT5 inh 17
O=[N+]([O-])c1cc(Cl)c(O)c2ncccc12	none (no result: FGF22 binding)
CCN1/C(=C2/SC(=S)NC2=O)Sc2ccccc21	FGF22 binding 43 (no result: E-sel inducer, miR122 inh)
O=C(c1ccncc1)N1C[C@@H]2[C@H](c3ccccc31)[C@H](CO)N2C(=O)Nc1cccc(F)c1	SIRT5 inh 18
COCCOC(=O)N1C(=O)[C@@]2(c3cc(C#CCCO)ccc31)[C@H](C(=O)N1CCN(c3ncccn3)CC1)[C@H]1C(=O)O[C@H](c3ccccc3)[C@H](c3ccccc3)N1[C@@H]2c1ccccc1OCCO	none (no result: E-sel inducer, miR122 inh)
CCC(=O)Nc1ccc2c(c1)C(=O)N(C)[C@@H]1CC[C@H](CC(=O)N[C@H](C)c3ccccc3)O[C@@H]1CO2	SIRT5 inh 15
Clc1ccccc1CNCc1ccncc1	FGF22 binding 43
CCOc1ccc(N2C(=O)Nc3ccccc3C2(O)C(=O)NCc2ccc3c(c2)OCO3)cc1 (centres undefined)	miR122 inh 171.2 (no result: E-sel inducer, S100A4 MyoIIA, SIRT5 inh, FGF22 binding)
CC(=O)Nc1ccc(-c2nc(C)c(C(C)=O)n2O)cc1	none (no result: E-sel inducer)
CCOc1ccc2c(c1)[N+](C)(C)C(C)(C)C=C2C	none (no result: E-sel inducer, FGF22 binding)
CC(=O)OCC(C)n1[nH]c2ccccc2c1=O (centres undefined)	SIRT5 inh 40
O=C(COc1nncc2ccccc12)Nc1ccc(F)c(F)c1	FGF22 binding 43.3
C=CC[C@@H](CC(=O)N(CCO)Cc1ccccc1)C(=O)N[C@H](COC(=O)[C@@H](CC=C)CC(=O)OC(C)(C)C)c1ccccc1	SIRT5 inh 20
COC(=O)c1ccc2nc(-c3ccc(C)cc3)c(CC(C)(C)C)n2c1	SIRT5 inh 15.2 (no result: miR122 inh)
C[C@@H]1CN([C@@H](C)CO)C(=O)c2cccc(NC(=O)c3ccc(-c4nccs4)cc3)c2O[C@@H]1CN(C)Cc1ccc(Oc2ccccc2)cc1	E-sel inducer inconclusive
Cc1cc(NCc2ccccn2)n2ncc(-c3ccc(Cl)cc3)c2n1	none
Cc1ccc(S(=O)(=O)N(C)C[C@@H]2Oc3ccc(NC(=O)c4ccncc4)cc3CC(=O)N([C@@H](C)CO)C[C@@H]2C)cc1	none
CCC(C)n1c(=S)[nH]c2ccccc2c1=O (centres undefined)	FGF22 binding 43.0 (no result: E-sel inducer, miR122 inh)
C[C@H]1CCCCO[C@H](CN(C)S(=O)(=O)c2ccccc2)[C@@H](C)CN([C@@H](C)CO)C(=O)c2cc(NS(=O)(=O)c3ccc(F)cc3)ccc2O1	none
O=C(O)c1cc(-c2ccc3c(c2)OCCO3)n[nH]1	FGF22 binding 43 (no result: E-sel inducer)
CC=Cc1ccc2n(c1=O)C[C@H]1[C@H](CO)[C@@H](C(=O)N3CCc4ccccc4C3)[C@@H]2N1Cc1ccccc1 (mixture of isomers)	none
CCc1c(C)nn(C(=O)/C(C#N)=C\N(C)C)c1C	SIRT5 inh 16.3
O=C(NCCc1c[nH]c2ccccc12)c1ccco1	none (no result: SIRT5 inh)
CCOC(=O)CSc1cc(C)nc2ccc(OC)cc12	FGF22 binding 43 (no result: miR122 inh)
O=C(NCc1ccccc1)C(c1ccccc1)N(C(=O)c1csnn1)c1ccccc1 (centres undefined)	FGF22 binding 42.9 (no result: E-sel inducer, miR122 inh)
CCCCOc1ccc(S(=O)(=O)NNC(=O)c2cc3ccccc3o2)cc1	SIRT5 inh 30.6 (no result: E-sel inducer)
CC1CCN(c2nc3c(N)ncnc3n2[C@@H]2O[C@H](CO)[C@@H](O)[C@H]2O)CC1	none
CC(=O)Nc1c(C#N)c(-c2ccccc2)c(C#N)c(=O)n1-c1ccc(C)cc1	none
CC1=C(C(=O)OC(C)C)C(c2cn(-c3ccccc3)nc2-c2cccs2)NC(=O)N1 (centres undefined)	FGF22 binding 44 (no result: E-sel inducer)
CCCC(=O)Nc1ccc2c(c1)OC[C@@H](C)N(C)C[C@@H](C)[C@H](OC)CN(C)C2=O	none (no result: miR122 inh, FGF22 binding)
N#C[C@H]1[C@H](c2ccccc2C2=CCCCC2)[C@@H](CO)N1C(=O)NC1CCCCC1	none (no result: miR122 inh, FGF22 binding)
Cc1[nH]c(=O)nc(NN=Cc2ccc(Cl)cc2)c1C(=O)Nc1ccc(Cl)cc1	FGF22 binding 43.4 (no result: miR122 inh, SIRT5 inh)

Assay outcomes (PubChem BioAssay)
